# rCAG RNA binder: r(CAG) repeat RNA binding. TO-PRO-1 dye displacement fluorescence. inhibition, % at 3 µM. actives 1.3% (n = 370,000). AID 651821;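 active = inhibition above the plate cutoff, the mean of all test compounds on that plate plus 3 SD, cut at about 35% in these data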;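 note: 0% = DMSO alone and 100% = 100 µM mitoxantrone as full dye displacement; higher means more dye released from RNA so lower well fluorescence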
# Scp-1 inhibitor: Scp-1 (human) phosphatase inhibition | Q9GZU7 | Recombinant Scp1, phosphopeptide, malachite green phosphate absorbance | inhibition, % at 20 µM | actives 0.88% (n = 340,000) | AID 493091;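 active = inhibition above about 50% at 20 µM, limit read from the data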;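 note: plate controls were DMSO wells with enzyme for no effect and wells lacking enzyme for full effect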
# Target sequence (Q9GZU7 76-261 limits assumed): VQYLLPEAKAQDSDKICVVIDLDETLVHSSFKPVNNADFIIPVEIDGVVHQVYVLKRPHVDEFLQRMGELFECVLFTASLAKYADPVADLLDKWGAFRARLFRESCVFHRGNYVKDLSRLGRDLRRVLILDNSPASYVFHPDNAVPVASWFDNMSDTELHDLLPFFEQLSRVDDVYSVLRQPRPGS
#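 System: SCP-1 catalytic domain; Reagent: Phospho 17-mer peptide substrate; Doses: one concentration, 20 µM, with 1.0% DMSO; Incubation: 45 min room-temperature reaction, 5 min colour, 30 min stabiliser; Signal: Phosphate-binding colour reagent, absorbance read at 630 nm.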
# NadD inh: inhibitors of Staphylococcus aureus NadD. purified NadD enzyme, colorimetric absorbance read-out. inhibition, % at 20 µM. actives 0.78% (n = 360,000). AID 602399; in the data active = inhibition above about 26%
# STEP inh: blocks human striatal-enriched tyrosine phosphatase | P54829 | AID 588621 | inhibition, % at 20 µM | recombinant STEP, OMFP fluorogenic substrate, fluorescence | actives 0.25% (n = 360,000);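 active = inhibition at 20 µM, scaled per plate between control wells, above about 37%, limit read from the data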;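 note: 0% = DMSO with enzyme and substrate and 100% = substrate only without enzyme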
#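 Material: STEP (striatal-enriched tyrosine phosphatase) enzyme, cell-free; Compound dosing: 20 µM single dose in 1% DMSO; Technique: fluorescence read at 480 nm ex / 540 nm em; Times: reaction 20 min, ambient temperature; Medium: 50 mM Bis-Tris pH 6.0 with 2.5 mM DTT and 0.005% Tween 20; Also added: OMFP at 25 µM.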
# LMPTP inh: blocks human LMPTP phosphatase; inhibition, % at 20 µM; recombinant LMPTP-A, OMFP fluorogenic substrate, fluorescence intensity; AID 651560; actives 0.22% (n = 360,000);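 active = compounds that cut the enzyme signal by at least half of the control window in the single-dose screen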;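 note: plate controls were DMSO wells with enzyme plus substrate for no effect and substrate without enzyme for full effect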
# Target sequence (P24666 whole entry, looked up): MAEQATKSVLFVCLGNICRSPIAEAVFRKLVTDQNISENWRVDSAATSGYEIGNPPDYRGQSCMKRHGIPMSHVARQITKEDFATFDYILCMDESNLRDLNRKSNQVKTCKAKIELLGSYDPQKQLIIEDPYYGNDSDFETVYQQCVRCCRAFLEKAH
#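 Test system: LMPTP-A phosphatase enzyme; input: 0.625 nM LMPTP-A final; reagent: OMFP substrate, 400 µM final; compound dosing: 20 µM single dose, 3% DMSO; incubation: 50 min dark incubation at room temperature; measured by: endpoint fluorescence intensity from OMFP dephosphorylation; measure: % inhibition relative to no-enzyme and uninhibited control wells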
# rCAG binder conf: r(CAG) RNA repeat binding, confirmation; shares compounds with rCAG RNA binder; TO-PRO-1 dye displacement fluorescence; inhibition, % at 3 µM; actives 70% (n = 4,300);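 active = inhibition above a per-plate cutoff, the mean inhibition of sample wells plus 3 SD, cut at about 35% in these data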;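 note: loss of TO-PRO-1 fluorescence as compound displaces dye from 1x1 AA loop RNA; 0% = DMSO only wells and 100% = 100 µM mitoxantrone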
# dCAG dye counter: DNA CAG dye complex inhibition counter-screen. actives 94% (n = 4,300). inhibition, % at 3 µM. shares compounds with rCAG RNA binder. d(CAG) DNA oligo TO-PRO-1 dye displacement, fluorescence;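 active = inhibition above its plate's cutoff, the mean test-well inhibition plus 3 SD, cut at about 4.8% in these data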;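 note: 0% = DNA dye mix with DMSO and 100% = 100 µM mitoxantrone; hits displace the dye from DNA and so lower well fluorescence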
# Starred values were filed as active, the others as inactive; . = not tested or not shown. Only some compounds are listed: those with a hit (about 2.6% of all), similar ones and a draw of the others.
SMILES,rCAG RNA binder,Scp-1 inhibitor,NadD inh,STEP inh,LMPTP inh,rCAG binder conf,dCAG dye counter
Cc1noc(NS(=O)(=O)c2ccc(NC(=O)c3ccc(Cl)c(S(=O)(=O)N(C)c4ccccc4)c3)cc2)c1C,91*,-6,14,2,1,84*,55*
O=[N+]([O-])c1ccc(N/N=C/c2ccc(O)c(O)c2O)c(S(=O)(=O)N2CCOCC2)c1,69*,3,29*,6,67*,84*,52*
C=CCN1C(=O)[C@H](CC(=O)N2CCC(c3ccccc3)CC2)[C@@]2(C(=O)OCC)CCCC=C12,1,.,.,.,.,.,.
N#CCC[C@@H]1CC[C@]2(CCCN(S(=O)(=O)C3CCCCC3)C2)O1,3,.,.,.,.,.,.
CC1CCc2c(sc(NC(=O)c3ccco3)c2C(=O)O)C1 (centres undefined),16,-9,-8,-1,-1,.,.
O[C@@H](Cc1ccccc1)[C@@H](/C=C/c1ccccc1)NCCc1ccccc1,3,.,.,.,.,.,.
CCc1c(-c2cccc(F)c2)ncn1CCc1ccccc1OC,-3,.,.,.,.,.,.
CC(C)(C)c1ccc(S(=O)(=O)N2CCCC(C(=O)NCCN3CCC(Cc4ccccc4)CC3)C2)cc1 (centres undefined),3,.,.,.,.,.,.
COc1cc(C(=O)Nc2scc(-c3ccc(C)cc3)c2C(=O)O)cc(OC)c1OC,50*,-9,5,2,1,76*,39*
COC(=O)[C@]12C[C@H](CC(=O)N3CCCCC3)C(=O)N(Cc3ccco3)C1=C[C@H](C(C)(C)C)O[C@@H]2C,-4,.,.,.,.,.,.
COc1ccc(Cc2nnc(NC(=O)CSc3ccc(Cl)cc3)s2)cc1OC,4,.,.,.,.,.,.
COc1cccc(/C=C(/C#N)c2ccc(Cl)cc2)c1OCc1cccc(C(=O)O)c1,42*,-2,2,5,1,69*,29*
COC(=O)[C@@]12CCCCC3=C1N(CCC3)C(=O)[C@H]2CC(=O)N1CCSCC1,3,.,.,.,.,.,.
O=C(Nc1ccc(Cl)c(Cl)c1)Nc1ccccc1NS(=O)(=O)c1cccs1,42*,5,-4,0,0,33,9.4*
CCOC(=O)Cc1csc(NC(=O)Nc2cccc(Cl)c2)n1,53*,-5,-2,-1,1,17,16*
O=C(O)c1ccc(Cl)c(S(=O)(=O)N(Cc2ccccc2)c2ccc(Cl)cc2)c1,73*,-2,1,0,0,65*,26*
CCCCC[C@@H]1C=C(C(=O)O)[C@H](c2ccc(C)cc2)N1S(=O)(=O)c1ccc(C)cc1,74*,-14,1,2,0,53*,18*
O=C(Cc1ccccc1)N/N=C/c1ccc(OC(=O)/C=C\c2ccco2)cc1,2,-1,3,0,0,.,.
O=C(CCCN1C(=O)/C(=C\c2ccco2)SC1=S)Nc1ccc(O)cc1C(=O)O,90*,69*,-3,43*,9,78*,43*
O=C(O)c1ccccc1C(=O)c1ccc(Sc2ccc(Cl)cc2)c([N+](=O)[O-])c1,64*,-10,7,7,0,71*,32*
O[C@H](COc1cccc(Br)c1)CN1CCC(C(O)(c2ccccc2)c2ccccc2)CC1,1,.,.,.,.,.,.
COC[C@@H]1CCCN1c1cccc2c1S(=O)(=O)N(C1CC1)CC[C@@H](C)O2,11,.,.,.,.,.,.
COc1ccc(C(=O)O)cc1NC(=S)NC(=O)/C=C/c1ccc(C(C)C)cc1,57*,-12,20,0,2,75*,40*
Cc1ccc(Nc2ccc(N)cc2S(=O)(=O)O)cc1,36*,15,2,5,67*,26,7.2*
N#C/C(=C\c1ccc(O)c(O)c1)C(=O)NCCc1ccccc1,39*,-14,0,-1,-1,44*,13*
SMILES,rCAG RNA binder,Scp-1 inhibitor,NadD inh,STEP inh,LMPTP inh,rCAG binder conf,dCAG dye counter
CCOC(=O)N1CCN(C(=O)C[C@H]2C[C@@]3(C(=O)OC)C(=C[C@H](COCc4ccccc4)O[C@@H]3C)N(Cc3cccc4ccccc34)C2=O)CC1,12,.,.,.,.,.,.
COC(=O)[C@]12C[C@H](CC(=O)N3CCCC3)C(=O)N(Cc3cccc4ccccc34)C1=C[C@H](C(C)C)O[C@@H]2C1CC1,5,.,.,.,.,.,.
CN(C)S(=O)(=O)c1cccc(C(=O)N/N=C\c2ccccc2[N+](=O)[O-])c1,4,.,.,.,.,.,.
O=C(CNC(=O)C(c1ccccc1)c1ccccc1)N/N=C/c1ccc(O)c([N+](=O)[O-])c1,44*,-2,4,3,-9,22,4.7*
CN(CC(=O)Nc1ccccc1C(F)(F)F)C(=O)c1cc(-c2cccs2)nn1-c1ccccc1,-3,-10,-7,0,1,.,.
O=C(Nc1ccc(C(=O)O)cc1)/C(=C\c1ccco1)NC(=O)c1ccccc1Cl,43*,15,-2,2,0,6,2
O=C(NN1C(=O)c2cc(Br)ccc2NC1c1cc(Br)cc(Br)c1O)c1ccncc1 (centres undefined),51*,-10,20,-3,1,42*,14*
COc1cc(C2C(C#N)=C(N)Oc3c2c(-c2ccccc2)nn3-c2ccccc2)cc(OC)c1OC (centres undefined),62*,-17,8,-4,2,25,8.5*
O=C(COc1ccccc1/C=C1\SC(=O)NC1=O)Nc1ccc(F)cc1,52*,-3,4,1,-2,45*,16*
CC(C)(C)OC(=O)N1CCC2CCN(S(=O)(=O)c3ccccc3)CC21 (centres undefined),-1,.,.,.,.,.,.
O=C(CCc1ccccc1)N[C@H]1[C@H](OCc2ccccc2)CCC[C@@]12C(=O)N(Cc1ccccc1)c1ccc(-c3cnccn3)cc12,10,.,.,.,.,.,.

# Bioassay records from PubChem.
